Measurements published in ChEMBL document CHEMBL1157620, “1-(Aryl)-6-[alkoxyalkyl]-3-azabicyclo[3.1.0]hexanes and 6-(aryl)-6-[alkoxyalkyl]-3-azabicyclo[3.1.0]hexanes: a new series of potent and selective triple reuptake inhibitors” (J Med Chem, 2010).
Calls of active or inactive are those of the source. The rule behind the calls is not given here.

Assays:
[1] = target: T1, Sodium-dependent noradrenaline transporter (Homo sapiens, UniProt P23975); assay: Displacement of [3H]nisoxetine from human recombinant NET expressed in BacMam virus-transduced cells by scintillation proximity assay; format: cell-based
T1 sequence (P23975 whole entry): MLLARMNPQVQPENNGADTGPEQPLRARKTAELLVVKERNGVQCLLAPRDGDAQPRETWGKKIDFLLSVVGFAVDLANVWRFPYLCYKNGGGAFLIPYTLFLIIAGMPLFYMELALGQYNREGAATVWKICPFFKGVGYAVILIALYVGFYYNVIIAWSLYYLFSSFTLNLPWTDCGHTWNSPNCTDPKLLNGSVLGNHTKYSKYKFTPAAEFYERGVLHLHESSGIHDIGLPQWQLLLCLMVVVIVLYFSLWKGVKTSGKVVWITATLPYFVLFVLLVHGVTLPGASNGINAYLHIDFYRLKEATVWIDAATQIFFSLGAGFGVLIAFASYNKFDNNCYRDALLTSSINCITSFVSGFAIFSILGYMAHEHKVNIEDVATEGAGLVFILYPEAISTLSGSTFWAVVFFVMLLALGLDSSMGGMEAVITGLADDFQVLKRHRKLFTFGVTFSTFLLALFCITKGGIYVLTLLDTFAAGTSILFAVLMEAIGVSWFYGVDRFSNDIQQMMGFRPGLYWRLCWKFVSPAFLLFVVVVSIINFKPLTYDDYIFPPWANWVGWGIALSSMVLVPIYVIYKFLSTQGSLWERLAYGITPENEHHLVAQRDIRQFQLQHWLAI
In short: (§1)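 BacMam-transduced membranes in SPA format. SERT: 1 mg/mL beads, 6 μg/mL membranes, 3 nM [3H]citalopram. NET: 2 mg/mL beads, 40 μg/mL membranes, 10 nM [3H]nisoxetine. Incubated overnight at room temperature; pKi from pIC50 by Cheng-Prusoff.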

[2] = Bioavailability in rat; format: ADME, organism-based; settings: in vivo
[3] = target: T2, Sodium-dependent dopamine transporter (Homo sapiens, UniProt Q01959); assay: Displacement of [3H]WIN-35428 from human recombinant DAT expressed in BacMam virus-transduced cells by scintillation proximity assay; format: cell-based
T2 sequence (Q01959 whole entry): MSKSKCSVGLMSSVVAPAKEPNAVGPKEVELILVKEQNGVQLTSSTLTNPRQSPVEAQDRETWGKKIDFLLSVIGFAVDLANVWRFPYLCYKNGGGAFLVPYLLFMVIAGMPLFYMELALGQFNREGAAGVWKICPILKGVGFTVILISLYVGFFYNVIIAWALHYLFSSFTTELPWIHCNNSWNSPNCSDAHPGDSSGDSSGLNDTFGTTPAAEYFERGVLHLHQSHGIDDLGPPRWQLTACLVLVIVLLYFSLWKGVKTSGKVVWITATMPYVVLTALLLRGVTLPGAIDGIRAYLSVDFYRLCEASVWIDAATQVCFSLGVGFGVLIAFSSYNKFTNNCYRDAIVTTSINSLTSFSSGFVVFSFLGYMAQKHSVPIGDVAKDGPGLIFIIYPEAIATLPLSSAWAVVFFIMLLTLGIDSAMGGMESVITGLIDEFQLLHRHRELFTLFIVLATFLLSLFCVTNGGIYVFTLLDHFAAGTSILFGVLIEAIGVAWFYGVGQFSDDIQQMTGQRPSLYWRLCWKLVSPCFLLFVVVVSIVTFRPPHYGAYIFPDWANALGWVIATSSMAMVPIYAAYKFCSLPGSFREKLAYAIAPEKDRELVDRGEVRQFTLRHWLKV

Brain = assay: (§2) Fraction unbound in rat brain; format: ADME, tissue-based
[4] = target: T3, Sodium-dependent serotonin transporter (Homo sapiens, UniProt P31645); assay: Displacement of [3H]citalopram from human recombinant SERT expressed in BacMam virus-transduced cells by scintillation proximity assay; format: cell-based; in short: as §1
T3 sequence (P31645 whole entry): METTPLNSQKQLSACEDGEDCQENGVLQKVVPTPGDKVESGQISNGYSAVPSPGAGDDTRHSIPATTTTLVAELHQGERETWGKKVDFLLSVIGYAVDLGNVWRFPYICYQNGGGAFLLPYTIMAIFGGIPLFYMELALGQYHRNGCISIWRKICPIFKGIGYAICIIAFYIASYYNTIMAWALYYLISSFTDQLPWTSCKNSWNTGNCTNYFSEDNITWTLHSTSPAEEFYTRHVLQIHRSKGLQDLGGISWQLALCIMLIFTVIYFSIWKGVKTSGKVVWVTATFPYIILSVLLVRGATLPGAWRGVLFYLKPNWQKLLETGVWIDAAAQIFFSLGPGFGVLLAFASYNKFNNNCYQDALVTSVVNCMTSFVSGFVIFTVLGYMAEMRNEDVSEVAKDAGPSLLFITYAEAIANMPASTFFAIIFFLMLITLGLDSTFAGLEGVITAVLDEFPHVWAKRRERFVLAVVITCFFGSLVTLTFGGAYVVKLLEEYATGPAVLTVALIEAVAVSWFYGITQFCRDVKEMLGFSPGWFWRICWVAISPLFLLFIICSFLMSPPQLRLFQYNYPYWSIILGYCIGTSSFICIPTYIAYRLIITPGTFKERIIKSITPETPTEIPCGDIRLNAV

[5] = Blood clearance in rat; format: ADME, organism-based
[6] = Volume of distribution in rat; format: ADME, organism-based; settings: in vivo
[7] = Half life in rat; format: ADME, organism-based; settings: in vivo
[8] = target: Muscarinic acetylcholine receptor M5 (Homo sapiens, UniProt P08912); assay: Inhibition of muscarinic M5 receptor
[9] = target: T2, Sodium-dependent dopamine transporter; assay: Inhibition of [3H]dopamine reuptake at human DAT expressed in LLCPK cells by scintillation proximity assay; format: cell-based
In short: (§3)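 Uptake-SPA on stably transfected LLCPK cells in HEPES buffer, pH 7.4. SERT: 25000 cells/well, 1.5 mg/mL beads, 35 nM [3H]serotonin. NET: 50000 cells/well, 1.5 mg/mL beads, 45 nM [3H]noradrenalin. DAT: 75000 cells/well, 2 mg/mL beads, 75 nM [3H]dopamine. Concentrations are those of the substrate addition. 1 h at room temperature; 4-parameter fit.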

[10] = target: Muscarinic acetylcholine receptor M2 (Homo sapiens, UniProt P08172); assay: Inhibition of muscarinic M2 receptor
[11] = target: T1, Sodium-dependent noradrenaline transporter; assay: Inhibition of [3H]noradrenalin reuptake at human NET expressed in LLCPK cells by scintillation proximity assay; format: cell-based; in short: as §3
[12] = target: Muscarinic acetylcholine receptor M1 (Homo sapiens, UniProt P11229); assay: Inhibition of muscarinic M1 receptor
Sequence of Muscarinic acetylcholine receptor M1 (P11229 whole entry): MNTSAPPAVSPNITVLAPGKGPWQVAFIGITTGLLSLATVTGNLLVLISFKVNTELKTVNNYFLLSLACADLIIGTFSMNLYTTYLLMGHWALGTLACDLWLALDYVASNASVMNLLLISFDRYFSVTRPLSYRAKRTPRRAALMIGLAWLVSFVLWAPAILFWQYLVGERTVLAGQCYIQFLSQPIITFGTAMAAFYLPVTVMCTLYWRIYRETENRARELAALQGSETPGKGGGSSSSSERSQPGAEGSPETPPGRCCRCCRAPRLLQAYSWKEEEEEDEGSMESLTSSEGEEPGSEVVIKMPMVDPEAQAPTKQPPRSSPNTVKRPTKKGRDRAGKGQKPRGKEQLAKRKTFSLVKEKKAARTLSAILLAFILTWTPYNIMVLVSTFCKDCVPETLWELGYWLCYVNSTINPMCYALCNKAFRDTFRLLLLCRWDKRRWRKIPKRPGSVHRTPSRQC

Liver microsomes [13] = assay: Intrinsic clearance in rat liver microsomes assessed per gram of protein at 0.5 uM after 30 mins by HPLC-MS/MS analysis; format: ADME, Microsome; settings: microsomes, 0.5 h, 0.5 µM
In short: (§4)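 Compound at 0.5 μM with rat or human liver microsomes (0.5 mg protein/mL), 50 mM phosphate, pH 7.4, 37 °C, started with NADPH. Sampled at 0-30 min, acetonitrile quench, HPLC-MS/MS. CLi from first-order elimination constant, scaled assuming 52.5 mg microsomal protein/g.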

[14] = target: Muscarinic acetylcholine receptor M3 (Homo sapiens, UniProt P20309); assay: Inhibition of muscarinic M3 receptor
[15] = target: T4, Voltage-gated inwardly rectifying potassium channel KCNH2 (Homo sapiens, UniProt Q12809); assay: Displacement of [3H][…] from human ERG by scintillation proximity assay
T4 sequence (Q12809 whole entry): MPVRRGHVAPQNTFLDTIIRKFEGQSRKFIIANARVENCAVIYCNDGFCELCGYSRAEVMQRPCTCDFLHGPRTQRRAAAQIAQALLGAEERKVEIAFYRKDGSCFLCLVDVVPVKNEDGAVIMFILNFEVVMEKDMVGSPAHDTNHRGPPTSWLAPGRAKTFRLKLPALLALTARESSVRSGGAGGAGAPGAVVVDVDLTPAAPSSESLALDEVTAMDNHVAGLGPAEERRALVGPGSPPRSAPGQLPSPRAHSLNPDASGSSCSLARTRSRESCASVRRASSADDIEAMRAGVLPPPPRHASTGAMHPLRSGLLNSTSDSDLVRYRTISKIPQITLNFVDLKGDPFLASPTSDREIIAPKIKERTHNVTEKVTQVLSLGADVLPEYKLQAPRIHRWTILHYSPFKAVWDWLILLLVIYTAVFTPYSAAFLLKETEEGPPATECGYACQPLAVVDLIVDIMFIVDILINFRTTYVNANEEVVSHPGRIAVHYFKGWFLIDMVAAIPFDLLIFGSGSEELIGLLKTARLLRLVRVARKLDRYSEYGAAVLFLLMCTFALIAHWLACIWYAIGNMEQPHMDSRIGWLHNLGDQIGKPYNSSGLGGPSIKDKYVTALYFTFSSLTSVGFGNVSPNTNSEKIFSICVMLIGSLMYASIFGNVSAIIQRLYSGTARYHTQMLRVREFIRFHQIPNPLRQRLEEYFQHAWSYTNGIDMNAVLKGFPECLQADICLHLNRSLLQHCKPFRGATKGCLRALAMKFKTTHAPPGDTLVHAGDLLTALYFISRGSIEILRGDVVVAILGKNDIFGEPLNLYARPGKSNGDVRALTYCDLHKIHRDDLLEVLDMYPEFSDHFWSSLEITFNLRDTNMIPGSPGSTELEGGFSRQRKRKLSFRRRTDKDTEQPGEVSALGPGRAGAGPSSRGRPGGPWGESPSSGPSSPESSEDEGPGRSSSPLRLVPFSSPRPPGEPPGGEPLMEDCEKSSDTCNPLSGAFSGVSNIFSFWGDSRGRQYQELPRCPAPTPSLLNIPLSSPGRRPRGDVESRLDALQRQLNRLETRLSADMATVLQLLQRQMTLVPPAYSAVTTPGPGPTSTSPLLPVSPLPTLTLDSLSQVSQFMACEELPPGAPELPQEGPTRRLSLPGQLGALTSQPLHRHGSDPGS
In short: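 SPA-format [³H]dofetilide binding to hERG, with bound signal read on a plate imager. The value is reported as a binding pKi.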

Liver microsomes [16] = assay: Intrinsic clearance in human liver microsomes assessed per gram of protein at 0.5 uM after 30 mins by HPLC-MS/MS analysis; format: ADME, Microsome; settings: microsomes, 0.5 h, 0.5 µM; in short: as §4
Cytochrome P450 2C19 = Cytochrome P450 2C19 (Homo sapiens, UniProt P33261); assay: Inhibition of human CYP2C19 by fluorescence assay; format: ADME
Sequence of Cytochrome P450 2C19 (P33261 whole entry): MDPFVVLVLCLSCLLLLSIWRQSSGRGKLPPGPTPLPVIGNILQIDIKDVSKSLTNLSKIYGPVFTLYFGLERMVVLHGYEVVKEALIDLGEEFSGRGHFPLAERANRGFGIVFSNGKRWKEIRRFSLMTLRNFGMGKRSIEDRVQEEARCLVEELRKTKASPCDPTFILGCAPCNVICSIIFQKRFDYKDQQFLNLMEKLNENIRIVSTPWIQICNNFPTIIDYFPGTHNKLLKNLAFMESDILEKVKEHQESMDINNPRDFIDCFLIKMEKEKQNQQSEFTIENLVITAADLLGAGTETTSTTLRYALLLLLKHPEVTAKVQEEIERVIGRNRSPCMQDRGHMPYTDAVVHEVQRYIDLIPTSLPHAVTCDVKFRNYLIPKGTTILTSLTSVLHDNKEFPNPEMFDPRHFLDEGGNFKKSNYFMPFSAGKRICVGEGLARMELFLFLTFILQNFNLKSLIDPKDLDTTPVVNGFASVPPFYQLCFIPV
In short: (§5)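 Recombinant human P450 bactosomes (0.1 mg/mL) in 50 mM phosphate, pH 7.4. Test compound at 0.1-10 μM, preincubated 10 min at 37 °C with fluorogenic substrate: ethoxyresorufin 0.5 μM (1A2), FCA 50 μM (2C9), BMC 10 μM (2C19), MMC 10 μM (2D6).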

Cytochrome P450 3A4 = Cytochrome P450 3A4 (Homo sapiens, UniProt P08684); assay: Inhibition of human CYP3A4 by fluorescence assay
Transporter = Transporter (Rattus norvegicus, UniProt Q63380); assay: Displacement of [N-methyl-3H]nisoxetine from rat hippocampus NET by filtration binding assay; format: tissue-based
In short: (§6)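 Native brain tissue filtration binding, run as for the recombinant transporters. SERT on rat or mouse cortex (20 and 7 μg protein/well respectively). NET on rat hippocampus (40 μg/well). DAT on rat striatum (20 μg/well).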

Cytochrome P450 2D6 = Cytochrome P450 2D6 (Homo sapiens, UniProt P10635); assay: Inhibition of human […] by fluorescence assay; format: ADME; in short: as §5
[17] = target: T3, Sodium-dependent serotonin transporter; assay: Inhibition of [3H]serotonin reuptake at human SERT expressed in LLCPK cells by scintillation proximity assay; format: cell-based; in short: as §3
[18] = as §2; format: ADME, tissue-based; settings: brain
[19] = target: 5-hydroxytryptamine receptor 2A (Homo sapiens, UniProt P28223); assay: Inhibition of 5HT2A receptor
Sequence of 5-hydroxytryptamine receptor 2A (P28223 whole entry): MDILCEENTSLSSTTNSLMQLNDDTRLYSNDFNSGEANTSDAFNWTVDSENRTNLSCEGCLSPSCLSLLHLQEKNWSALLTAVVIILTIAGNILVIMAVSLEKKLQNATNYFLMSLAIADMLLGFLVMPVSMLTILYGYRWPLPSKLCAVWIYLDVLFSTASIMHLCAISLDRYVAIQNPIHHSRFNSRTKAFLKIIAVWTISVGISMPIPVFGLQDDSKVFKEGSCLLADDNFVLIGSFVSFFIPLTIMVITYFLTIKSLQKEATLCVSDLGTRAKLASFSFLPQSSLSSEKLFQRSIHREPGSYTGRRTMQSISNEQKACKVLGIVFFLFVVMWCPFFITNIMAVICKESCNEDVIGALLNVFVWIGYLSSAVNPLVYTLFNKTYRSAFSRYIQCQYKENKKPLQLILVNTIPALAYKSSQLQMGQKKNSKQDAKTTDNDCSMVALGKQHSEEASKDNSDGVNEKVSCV

Cytochrome P450 2C9 = Cytochrome P450 2C9 (Homo sapiens, UniProt P11712); assay: Inhibition of human CYP2C9 by fluorescence assay; format: ADME; in short: as §5
Sequence of Cytochrome P450 2C9 (P11712 whole entry): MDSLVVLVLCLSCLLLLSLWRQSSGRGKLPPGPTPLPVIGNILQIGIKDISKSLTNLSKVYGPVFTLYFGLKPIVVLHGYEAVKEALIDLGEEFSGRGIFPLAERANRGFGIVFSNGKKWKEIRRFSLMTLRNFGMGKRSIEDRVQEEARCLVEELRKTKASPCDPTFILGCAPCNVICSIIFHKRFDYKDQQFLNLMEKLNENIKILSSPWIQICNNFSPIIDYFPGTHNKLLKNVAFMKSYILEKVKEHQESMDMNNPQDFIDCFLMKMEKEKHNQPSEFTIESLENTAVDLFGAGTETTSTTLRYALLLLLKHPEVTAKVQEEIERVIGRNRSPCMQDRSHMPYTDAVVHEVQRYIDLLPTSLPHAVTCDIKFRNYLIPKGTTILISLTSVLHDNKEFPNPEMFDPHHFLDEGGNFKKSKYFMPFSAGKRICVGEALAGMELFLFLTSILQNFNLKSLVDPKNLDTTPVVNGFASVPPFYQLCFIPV

[20] = target: Muscarinic acetylcholine receptor M4 (Homo sapiens, UniProt P08173); assay: Inhibition of muscarinic M4 receptor
[21] = target: Sodium-dependent dopamine transporter (Rattus norvegicus, UniProt P23977); assay: Displacement of [N-methyl-3H]WIN-35428 from rat striatum DAT by filtration binding assay; in short: as §6
Cytochrome P450 1A2 = target: T5, Cytochrome P450 1A2 (Homo sapiens, UniProt P05177); assay: Inhibition of human CYP1A2 by fluorescence assay; format: ADME; in short: as §5
T5 sequence (P05177 whole entry): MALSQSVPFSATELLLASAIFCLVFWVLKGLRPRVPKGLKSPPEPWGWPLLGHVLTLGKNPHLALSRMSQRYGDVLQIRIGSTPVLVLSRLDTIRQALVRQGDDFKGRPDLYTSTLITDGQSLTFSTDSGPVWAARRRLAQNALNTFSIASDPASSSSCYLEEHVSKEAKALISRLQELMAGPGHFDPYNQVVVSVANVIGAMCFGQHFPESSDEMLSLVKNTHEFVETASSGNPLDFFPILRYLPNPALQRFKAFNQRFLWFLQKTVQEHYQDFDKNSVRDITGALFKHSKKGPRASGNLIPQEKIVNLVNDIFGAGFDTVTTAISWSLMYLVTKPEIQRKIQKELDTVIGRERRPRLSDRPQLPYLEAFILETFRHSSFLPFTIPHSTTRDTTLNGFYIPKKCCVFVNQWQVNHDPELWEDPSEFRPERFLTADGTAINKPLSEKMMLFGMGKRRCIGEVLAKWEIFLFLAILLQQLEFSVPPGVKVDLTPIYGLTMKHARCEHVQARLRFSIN

[22] = target: Sodium-dependent serotonin transporter (Mus musculus, UniProt Q60857); assay: Displacement of [3H]citalopram from mouse cortex SERT by filtration binding assay; in short: as §6
[23] = Ratio of drug level in brain to blood in rat; format: ADME, tissue-based; settings: read-out: BBR
[24] = target: Alpha-1A adrenergic receptor (Homo sapiens, UniProt P35348); assay: Inhibition of adrenergic alpha1A receptor
Histamine H1 receptor = Histamine H1 receptor (Homo sapiens, UniProt P35367); assay: Inhibition of histamine H1 receptor
[25] = target: Sodium-dependent serotonin transporter (Rattus norvegicus, UniProt P31652); assay: Displacement of [3H]citalopram from rat cortex SERT by filtration binding assay; in short: as §6
[26] = target: T4, Voltage-gated inwardly rectifying potassium channel KCNH2; assay: Inhibition of human ERG assessed as blockade of channel current by electrophysiology assay
Mus musculus [27] = assay: Antidepressant-like activity in CD1 mouse assessed as reduction in immobility time at 10 mg/kg, po administered 120 mins before test by forced swimming test; format: functional, organism-based; set-up: dose 10 mg/kg
In short: (§7)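 Naive male CD-1 mice, 25-30 g, dosed orally 120 min before the swim test. Immobility (floating upright, only small movements to keep the head above water) was scored over the last 4 min of a 6 min session by an observer blind to treatment, from video.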

Rattus norvegicus [28] = assay: Increase in extracellular dopamine level in frontal cortex of free moving CD rat at 1 mg/kg, ip after 3 hrs by microdialysis; format: functional, organism-based; set-up: dose 1 mg/kg
In short: (§8)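 Male CD rats, 280-310 g, with microdialysis probe in left medial prefrontal cortex, freely moving, locomotion recorded at the same time. Dosed ip at 0.1, 0.3 or 1 mg/kg. Dialysate collected every 20 min after 2 h of perfusion, for 3 h post dose. NA, DA and 5-HT by HPLC with electrochemical detection; two-way repeated-measures ANOVA.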

Mus musculus [29] = assay: Increase in spontaneous locomotor activity in CD1 mouse at 30 mg/kg, po administered 120 mins before test measured for 30 mins; format: functional, organism-based; set-up: dose 30 mg/kg
In short: (§9)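 CD-1 mice dosed orally at 3, 10 or 30 mg/kg, 120 min before test. Total distance travelled recorded over 30 min in infrared activity boxes.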

Mus musculus [30] = assay: Potentiation of 5-hydroxytryptophan-induced stereotpic behavior in po dosed CD1 mouse administered 120 mins before 5HTP challenge measured for 30 mins; format: functional, organism-based
In short: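 CD-1 mice dosed orally 120 min before 5-HTP (100 mg/kg ip). Videotaped for 30 min and scored for hyperlocomotion, hind-limb abduction, flat body posture, head twitches/tremor and body tremor.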

Mus musculus [31] = assay: Increase in spontaneous locomotor activity in CD1 mouse at 10 mg/kg, po administered 120 mins before test measured for 30 mins; format: functional, organism-based; set-up: dose 10 mg/kg; in short: as §9
Rattus norvegicus [32] = assay: Increase in extracellular serotonin level in frontal cortex of free moving CD rat at 1 mg/kg, ip after 3 hrs by microdialysis; format: functional, organism-based; set-up: dose 1 mg/kg; in short: as §8
Homo sapiens = organism: Homo sapiens; assay: Selectivity for human recombinant SERT over human recombinant DAT
Rattus norvegicus [33] = assay: Enhancement of locomotor activity of CD rat at 1 mg/kg, ip; format: functional, organism-based; set-up: dose 1 mg/kg; in short: as §8
Mus musculus [34] = assay: Increase in spontaneous locomotor activity in CD1 mouse at 3 mg/kg, po administered 120 mins before test measured for 30 mins; format: functional, organism-based; set-up: dose 3 mg/kg; in short: as §9
Mus musculus [35] = assay: Antidepressant-like activity in CD1 mouse assessed as reduction in immobility time at 3 mg/kg, po administered 120 mins before test by forced swimming test; format: functional, organism-based; set-up: dose 3 mg/kg; in short: as §7
Rattus norvegicus [36] = assay: Increase in extracellular norepinephrine level in frontal cortex of free moving CD rat at 1 mg/kg, ip after 3 hrs by microdialysis; format: functional, organism-based; set-up: dose 1 mg/kg; in short: as §8

## FC(F)(F)COC[C@H]1[C@@H]2CNC[C@@]21c1ccc(Cl)c(Cl)c1
[1]
  Ki: 347 nM
[2]
  bioavailability: 41%
[3]
  Ki: 631 nM
Brain
  Fu: 0.6%
[4]
  Ki: 56.2 nM
[5]
  clearance: 42 mL/min/kg
[6]
  Vd: 3.2 L/kg
[7]
  half-life: 1.4 h

## CCOC[C@H]1[C@@H]2CNC[C@@]21c1ccc(Cl)c(Cl)c1 [listing 1 of 2 here]
[1]
  Ki: 0.501 nM
[8]
  Ki: 100 nM
[9]
  IC50: 5.01 nM
[10]
  Ki: 200 nM
[11]
  IC50: 0.158 nM
[12]
  Ki: 158 nM
Liver microsomes [13]
  CL: 1.3 mL/min/g
[2]
  bioavailability: 61%
[14]
  Ki: 63.1 nM
[15]
  Ki: 12600 nM
Liver microsomes [16]
  CL: 1.2 mL/min/g
Cytochrome P450 2C19
  IC50: > 9000 nM
Cytochrome P450 3A4
  IC50: > 9000 nM
Transporter
  Ki: 0.135 nM
Cytochrome P450 2D6
  IC50: 4000 nM
[17]
  IC50: 1.26 nM
[3]
  Ki: 7.94 nM
[18]
  fraction unbound: 0.014
[19]
  Ki: 158 nM
Cytochrome P450 2C9
  IC50: > 9000 nM
[4]
  Ki: 0.158 nM
[20]
  Ki: 251 nM
[21]
  Ki: 13.5 nM
[5]
  clearance: 18 mL/min/kg
Cytochrome P450 1A2
  IC50: > 9000 nM
[6]
  Vd: 1.4 L/kg
[22]
  Ki: 0.851 nM
[7]
  half-life: 1.2 h
[23]
  Kp: 4.6
[24]
  Ki: 200 nM
Histamine H1 receptor
  Ki: 1000 nM
[25]
  Ki: 0.676 nM
[26]
  IC50: 4200 nM

## CCOC[C@H]1[C@@H]2CNC[C@@]21c1ccc(Cl)c(Cl)c1 [listing 2 of 2 here]
Mus musculus [27]
  Activity: Active
Rattus norvegicus [28]
  Activity: Active
Mus musculus [29]
  Activity: inactive
Mus musculus [30]
  Activity: Dose-dependent effect
Mus musculus [31]
  Activity: Active
Rattus norvegicus [32]
  Activity: Active
Homo sapiens
  Selectivity ratio: 50
Rattus norvegicus [33]
  Activity: Active
Mus musculus [34]
  Activity: inactive
Mus musculus [35]
  Activity: Active
Rattus norvegicus [36]
  Activity: Active
